Test results as given in ChEMBL document CHEMBL5143722, “Antimicrobial Peptides against Multidrug-Resistant Pseudomonas aeruginosa Biofilm from Cystic Fibrosis Patients” (J Med Chem, 2022).
Calls of active or inactive are those of the source. No cut-off for these calls is given here.

How the values were obtained:
Pseudomonas aeruginosa [1] = test: Induction of biofilm degradation of Pseudomonas aeruginosa clinical isolate 29 at sub MIC concentration incubated for 1 hr by crystal violet staining analysis; type: functional
How it was run: (§1)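 Bacteria at 1 × 10^6 CFU/mL in BM2 grown static at 37 °C for 24 h to form biofilm. Wells rinsed of unattached cells, then exposed for 1 h to serial peptide dilutions (1.56–50 μM). Washed, stained with 0.1% crystal violet, A590 read. Biomass given as % of untreated biofilm; no-bacteria wells as blanks. At least three biological repeats.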

Pseudomonas aeruginosa [2] = test: Induction of biofilm degradation of Pseudomonas aeruginosa clinical isolate 52 at sub MIC concentration incubated for 1 hr by crystal violet staining analysis; type: functional; how it was run: as §1
Pseudomonas aeruginosa [3] = test: Induction of biofilm degradation of Pseudomonas aeruginosa clinical isolate 172 at sub MIC concentration incubated for 1 hr by crystal violet staining analysis; type: functional; how it was run: as §1
Pseudomonas aeruginosa [4] = test: Induction of biofilm degradation of Pseudomonas aeruginosa clinical isolate 238 at sub MIC concentration incubated for 1 hr by crystal violet staining analysis; type: functional; how it was run: as §1
Pseudomonas aeruginosa [5] = test: Induction of biofilm degradation of Pseudomonas aeruginosa clinical isolate 71 at sub MIC concentration incubated for 1 hr by crystal violet staining analysis; type: functional; how it was run: as §1
Pseudomonas aeruginosa [6] = test: Induction of biofilm degradation of Pseudomonas aeruginosa clinical isolate 59 at sub MIC concentration incubated for 1 hr by crystal violet staining analysis; type: functional; how it was run: as §1
Pseudomonas aeruginosa [7] = test: Induction of biofilm degradation of Pseudomonas aeruginosa clinical isolate 59 at 12.5 uM incubated for 1 hr by crystal violet staining analysis
Pseudomonas aeruginosa [8] = test: Antibiofilm activity against Pseudomonas aeruginosa clinical isolate 172 assessed as inhibition of biofilm formation at 1.56 uM incubated for 24 hrs by crystal violet staining based microtiter plate method; type: functional, organism-based
How it was run: (§2)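 Washed overnight cultures in BM2 medium at 1 × 10^6 CFU/mL with 2-fold serial peptide dilutions in a U-bottom 96-well plate. Incubated 24 h at 37 °C without agitation. Unattached cells washed off, then 0.1% crystal violet stain read at 590 nm. No-bacteria blanks. Biomass expressed as % of untreated biofilm. At least three biological repeats.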

Pseudomonas aeruginosa [9] = test: Antibiofilm activity against Pseudomonas aeruginosa clinical isolate 82 in artificial sputum medium at 100 uM incubated for 24 hrs by resazurin staining based microtiter plate method; type: functional, organism-based
How it was run: (§3)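 Washed overnight culture set to OD ~0.05 in BM2, diluted 1:100 into artificial sputum medium (pH 6.9) in 24-well plates. Grown 3 days aerobically at 37 °C with agitation. Peptides (12.5–100 μM) added for 24 h with agitation. Biofilm disrupted by cellulase for 1 h at 37 °C. Resazurin 0.02% for 1–2 h, fluorescence ex 530/em 590 nm; viability as % of untreated wells.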

Pseudomonas aeruginosa [10] = test: Antibiofilm activity against Pseudomonas aeruginosa clinical isolate 99 assessed as inhibition of biofilm formation at 1.56 uM incubated for 24 hrs by crystal violet staining based microtiter plate method; type: functional, organism-based; how it was run: as §2
Pseudomonas aeruginosa [11] = test: Induction of biofilm degradation of Pseudomonas aeruginosa clinical isolate 46 derived from cystic fibrosis patient sputum at 1.56 to 50 uM by crystal violet based staining analysis; type: functional; conditions: dose 1.56-50 µM
How it was run: (§4)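 Biofilm grown from 1 × 10^6 CFU/mL in pooled CF patient sputum diluted 10-fold with BM2, static, 37 °C, 24 h. Unattached cells rinsed off, then serial peptide dilutions (1.56–50 μM) applied for 1 h. Washed and stained with 0.1% crystal violet, read at 590 nm. Reported as % of untreated biomass, with no-bacteria blanks.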

Pseudomonas aeruginosa [12] = test: Antibiofilm activity against Pseudomonas aeruginosa clinical isolate 25 assessed as inhibition of biofilm formation at 1.56 uM incubated for 24 hrs by crystal violet staining based microtiter plate method; type: functional, organism-based; how it was run: as §2
Pseudomonas aeruginosa [13] = test: Induction of biofilm degradation of Pseudomonas aeruginosa clinical isolate 59 at 1.56 uM incubated for 1 hr by crystal violet staining analysis; type: functional; how it was run: as §1
Pseudomonas aeruginosa [14] = test: Antibiofilm activity against Pseudomonas aeruginosa clinical isolate 82 in artificial sputum medium at 25 uM incubated for 24 hrs by resazurin staining based microtiter plate method relative to control; type: functional
How it was run: (§5)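 Overnight cultures were washed, resuspended in BM2 to OD ~0.05, and diluted 1:100 into artificial sputum medium (pH 6.9). Biofilms grew 3 days at 37 °C with aerobic agitation in 24-well plates. Peptides (12.5–100 μM) were then added for 24 h with agitation. Biofilm was disrupted with cellulase for 1 h at 37 °C. Resazurin (0.02%) was added for 1–2 h, fluorescence read at ex 530/em 590 nm, and viability expressed as % of untreated wells.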

Pseudomonas aeruginosa [15] = test: Antibiofilm activity against Pseudomonas aeruginosa clinical isolate 59 assessed as inhibition of biofilm formation at 1.56 uM incubated for 24 hrs by crystal violet staining based microtiter plate method; type: functional, organism-based; how it was run: as §2
Pseudomonas aeruginosa [16] = test: Antibiofilm activity against Pseudomonas aeruginosa clinical isolate 29 assessed as inhibition of biofilm formation at 1.56 uM incubated for 24 hrs by crystal violet staining based microtiter plate method; type: functional, organism-based; how it was run: as §2
Pseudomonas aeruginosa [17] = test: Antibiofilm activity against Pseudomonas aeruginosa clinical isolate 24 in artificial sputum medium at 50 uM incubated for 24 hrs by resazurin staining based microtiter plate method; type: functional, organism-based; how it was run: as §3
Pseudomonas aeruginosa [18] = test: Antibiofilm activity against Pseudomonas aeruginosa clinical isolate 251 assessed as inhibition of biofilm formation at 1.56 uM incubated for 24 hrs by crystal violet staining based microtiter plate method; type: functional, organism-based; how it was run: as §2
Pseudomonas aeruginosa [19] = test: Antibiofilm activity against Pseudomonas aeruginosa clinical isolate 629 assessed as inhibition of biofilm formation at 1.56 uM incubated for 24 hrs by crystal violet staining based microtiter plate method; type: functional, organism-based; how it was run: as §2
Pseudomonas aeruginosa [20] = test: Induction of biofilm degradation of Pseudomonas aeruginosa clinical isolate 24 derived from cystic fibrosis patient sputum at 1.56 to 50 uM by crystal violet based staining analysis; type: functional; conditions: dose 1.56-50 µM; how it was run: as §4
Pseudomonas aeruginosa [21] = test: Antibiofilm activity against Pseudomonas aeruginosa clinical isolate 71 assessed as inhibition of biofilm formation at 1.56 uM incubated for 24 hrs by crystal violet staining based microtiter plate method; type: functional, organism-based; how it was run: as §2
Pseudomonas aeruginosa [22] = test: Bactericidal activity against Pseudomonas aeruginosa clinical isolate 46 derived from cystic fibrosis patient sputum assessed as killing rate at 10 uM measured after 1 hr by time-kill assay relative to control; type: functional
How it was run: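 Pooled CF patient sputum diluted 10-fold in 10 mM phosphate buffer (pH 7.0), centrifuged and 0.22 μm filtered. Bacteria at 10^6 CFU/mL in 10% sputum supernatant with 10 μM peptide for 1 h at 37 °C. Diluted and plated on LB agar; colonies counted against untreated plates.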

Pseudomonas aeruginosa [23] = test: Antibiofilm activity against Pseudomonas aeruginosa clinical isolate 82 assessed as inhibition of biofilm formation at 1.56 uM incubated for 24 hrs by crystal violet staining based microtiter plate method; type: functional, organism-based; how it was run: as §2
Pseudomonas aeruginosa [24] = test: Antibiofilm activity against Pseudomonas aeruginosa clinical isolate 52 assessed as inhibition of biofilm formation at 1.56 uM incubated for 24 hrs by crystal violet staining based microtiter plate method; type: functional, organism-based; how it was run: as §2
Pseudomonas aeruginosa [25] = test: Antibiofilm activity against Pseudomonas aeruginosa clinical isolate 46 assessed as inhibition of biofilm formation at 1.56 uM incubated for 24 hrs by crystal violet staining based microtiter plate method; type: functional, organism-based; how it was run: as §2
Pseudomonas aeruginosa [26] = test: Antibiofilm activity against Pseudomonas aeruginosa clinical isolate 24 in artificial sputum medium at 25 uM incubated for 24 hrs by resazurin staining based microtiter plate method relative to control; type: functional; how it was run: as §5
Pseudomonas aeruginosa [27] = test: Antibiofilm activity against Pseudomonas aeruginosa clinical isolate 72 assessed as inhibition of biofilm formation at 1.56 uM incubated for 24 hrs by crystal violet staining based microtiter plate method; type: functional, organism-based; how it was run: as §2
Pseudomonas aeruginosa [28] = test: Induction of biofilm degradation of Pseudomonas aeruginosa clinical isolate 82 derived from cystic fibrosis patient sputum at 1.56 to 50 uM by crystal violet based staining analysis; type: functional; conditions: dose 1.56-50 µM; how it was run: as §4

In the case of `CC(C)C[C@H](NC(=O)[C@H](CC(C)C)NC(=O)[C@H](CC(C)C)NC(=O)[C@H](CC(C)C)NC(=O)[C@H](CC(C)C)NC(=O)[C@H](CC(C)C)NC(=O)[C@H](CC(C)C)NC(=O)[C@H](CC(C)C)NC(=O)[C@H](CC(C)C)NC(=O)[C@H](CCCCN)NC(=O)[C@H](CCCCN)NC(=O)[C@@H](N)CCCCN)C(=O)N[C@@H](CCCCN)C(=O)N[C@@H](CCCCN)C(=O)N[C@@H](CCCCN)C(N)=O`, the Activity (Pseudomonas aeruginosa [1]) is reported as “Active”, the Activity (Pseudomonas aeruginosa [2]) is reported as “Active” and the Activity (Pseudomonas aeruginosa [3]) is reported as “Active”. The Activity (Pseudomonas aeruginosa [4]) was “Active”, the Activity (Pseudomonas aeruginosa [5]) was “Active” and the Activity (Pseudomonas aeruginosa [6]) was “Active”.

`CC(C)C[C@H](NC(=O)[C@H](CC(C)C)NC(=O)[C@H](CCCCN)NC(=O)[C@H](CC(C)C)NC(=O)[C@H](CC(C)C)NC(=O)[C@H](CCCCN)NC(=O)[C@H](CCCCN)NC(=O)[C@H](CC(C)C)NC(=O)[C@H](CC(C)C)NC(=O)[C@H](CCCCN)NC(=O)[C@H](CCCCN)NC(=O)[C@H](CC(C)C)NC(=O)[C@H](CC(C)C)NC(=O)[C@H](CCCCN)NC(=O)[C@@H](N)CC(C)C)C(N)=O` was tested, and the Activity (Pseudomonas aeruginosa [7]) was “Active”, the inhibition (Pseudomonas aeruginosa [8]) was “Active” and the Activity (Pseudomonas aeruginosa [9]) was “Active”. For the same compound, the inhibition (Pseudomonas aeruginosa [10]) was “Active”, the Activity (Pseudomonas aeruginosa [11]) was “Active” and the inhibition (Pseudomonas aeruginosa [12]) was “Active”. The Activity (Pseudomonas aeruginosa [13]) was “Active”, the Activity (Pseudomonas aeruginosa [14]) was 57.94% and the inhibition (Pseudomonas aeruginosa [15]) was “Active”. For the same compound, the inhibition (Pseudomonas aeruginosa [16]) was “Active”, the Activity (Pseudomonas aeruginosa [17]) was “Active” and the inhibition (Pseudomonas aeruginosa [18]) was “Active”. For the same compound, the inhibition (Pseudomonas aeruginosa [19]) was “Active”, the Activity (Pseudomonas aeruginosa [20]) was “Active” and the inhibition (Pseudomonas aeruginosa [21]) was “Active”. The Activity (Pseudomonas aeruginosa [22]) was greater than 97.91%, the inhibition (Pseudomonas aeruginosa [23]) was “Active” and the inhibition (Pseudomonas aeruginosa [24]) was “Active”. For the same compound, the inhibition (Pseudomonas aeruginosa [25]) was “Active”, the Activity (Pseudomonas aeruginosa [26]) was 41.24% and the inhibition (Pseudomonas aeruginosa [27]) was “Active”. For the same compound, the Activity (Pseudomonas aeruginosa [28]) was “Active”.
